Data published in ChEMBL document CHEMBL1152452, “Modifications incorporated in CpG motifs of oligodeoxynucleotides lead to antagonist activity of toll-like receptors 7 and 9” (2009).
The source made the active and inactive calls. The rule behind the calls is not given here.

Tests used:
J774 [1] = test: Inhibition of 5'-CTATCTGACGTTCTCTGT-3'-activated NF-kappaB activity in mouse J774 cells at 2.5 ug/ml after 1 hr by EMSA; format: cell-based
In short: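 J774 murine macrophages were grown in DMEM with 10% FBS and antibiotics, plated at 5 × 10^6 cells/well, and co-incubated for 1 h with the agonist ODN (0.5 µg/mL) and test ODN (2.5 µg/mL). Nuclear extracts were prepared and NF-κB binding was analysed by EMSA on native polyacrylamide gels with autoradiography.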

J774 [2] = test: Activation of NF-kappaB in mouse J774 cells at 2.5 ug/ml after 1 hr by EMSA; format: cell-based
In short: (§1)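 Murine J774 macrophages in DMEM with 10% FBS and antibiotics, plated at 5×10^6 cells/well. ODNs were given alone or together for 1 h. For inhibition, the agonist ODN at 0.5 μg/mL was co-incubated with the modified ODN at 2.5 μg/mL. Nuclear extracts were resolved by EMSA on native polyacrylamide gels and read by autoradiography.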

[3] = molecular target: T1, Toll-like receptor 9 (Mus musculus) (UniProt Q9EQU3); test: Activation of mouse TLR9 expressed in HEK293 cells assessed as NF-kappaB level at 0.1 ug/mL after 18 hrs by reporter gene assay; format: cell-based
T1 sequence (whole entry): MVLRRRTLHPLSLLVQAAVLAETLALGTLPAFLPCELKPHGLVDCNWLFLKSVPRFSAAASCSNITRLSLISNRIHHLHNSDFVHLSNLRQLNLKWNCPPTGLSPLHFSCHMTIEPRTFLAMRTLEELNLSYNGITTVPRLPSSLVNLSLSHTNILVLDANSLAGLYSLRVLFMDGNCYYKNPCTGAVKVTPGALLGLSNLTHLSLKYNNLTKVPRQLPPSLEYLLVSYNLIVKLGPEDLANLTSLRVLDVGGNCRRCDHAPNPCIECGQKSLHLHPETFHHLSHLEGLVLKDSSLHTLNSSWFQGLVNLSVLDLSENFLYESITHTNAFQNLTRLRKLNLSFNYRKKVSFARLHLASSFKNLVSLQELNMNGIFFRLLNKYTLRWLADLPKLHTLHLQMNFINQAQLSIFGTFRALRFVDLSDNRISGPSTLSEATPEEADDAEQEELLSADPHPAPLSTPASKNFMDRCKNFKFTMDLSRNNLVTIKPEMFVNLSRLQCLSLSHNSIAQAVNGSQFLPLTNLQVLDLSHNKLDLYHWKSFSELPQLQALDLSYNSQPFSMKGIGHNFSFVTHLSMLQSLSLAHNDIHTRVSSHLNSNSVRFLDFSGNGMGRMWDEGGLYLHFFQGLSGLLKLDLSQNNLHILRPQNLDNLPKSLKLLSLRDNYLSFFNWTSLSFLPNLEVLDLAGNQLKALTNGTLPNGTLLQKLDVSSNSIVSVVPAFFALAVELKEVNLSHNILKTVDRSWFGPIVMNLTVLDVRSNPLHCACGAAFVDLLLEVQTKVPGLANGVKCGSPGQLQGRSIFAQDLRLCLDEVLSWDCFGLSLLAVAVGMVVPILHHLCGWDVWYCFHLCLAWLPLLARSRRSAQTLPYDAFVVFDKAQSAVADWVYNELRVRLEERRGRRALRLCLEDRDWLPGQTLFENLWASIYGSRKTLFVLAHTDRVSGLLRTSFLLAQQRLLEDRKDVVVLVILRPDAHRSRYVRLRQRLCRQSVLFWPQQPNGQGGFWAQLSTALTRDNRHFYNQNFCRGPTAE
In short: (§2)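 HEK293 cells stably expressing mouse TLR9 were transiently transfected with a SEAP reporter for 6 h, then stimulated with ODN at 0.1, 0.3 or 1 μg/mL for 18 h. Reporter expression is given as fold change in NF-κB activity over medium. Representative of two independent experiments.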

Mus musculus [4] = test: Immunostimulatory activity in C57BL/6 mouse assessed as induction of TNFalpha level in serum at 2 mg/kg, sc after 2 hrs by Luminex multiplex assay; format: functional, organism-based; set-up: dose 2 mg/kg
In short: (§3)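 Female C57BL/6 mice, 5–6 weeks old, n = 3, received a single 2 mg/kg subcutaneous ODN injection in the right flank. Blood was taken by retro-orbital bleeding 2 h later. Naive mice served as baseline. Representative of three experiments.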

Mus musculus [5] = test: Immunostimulatory activity in C57BL/6 mouse assessed as induction of KC level in serum at 2 mg/kg, sc after 2 hrs by Luminex multiplex assay; format: functional, organism-based; set-up: dose 2 mg/kg; in short: as §3
Mus musculus [6] = test: Immunostimulatory activity in C57BL/6 mouse assessed as induction of IL10 level in serum at 2 mg/kg, sc after 2 hrs by Luminex multiplex assay; format: functional, organism-based; set-up: dose 2 mg/kg; in short: as §3
[7] = molecular target: T1, Toll-like receptor 9 (Mus musculus); test: Activation of mouse TLR9 expressed in HEK293 cells assessed as NF-kappaB level at 1 ug/mL after 18 hrs by reporter gene assay; format: cell-based; in short: as §2
Splenocyte [8] = test: Immunostimulatory activity in C57BL/6 mouse splenocytes assessed as induction of IL6 secretion after 24 hrs by sandwich ELISA; format: functional, cell-based
In short: (§4)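 C57BL/6 splenocytes (mice 5–8 weeks) at 5 × 10^6 cells/mL in RPMI complete medium. ODNs dissolved in PBS were added and the cells incubated at 37 °C for 24 h. Supernatant IL-12 or IL-6 was measured by sandwich ELISA. Runs were done two or three times, in duplicate per concentration.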

Mus musculus [9] = test: Immunostimulatory activity in C57BL/6 mouse assessed as induction of IL12 level in serum at 2 mg/kg, sc after 2 hrs by sandwich ELISA; format: functional, organism-based; set-up: dose 2 mg/kg; in short: as §3
Splenocyte [10] = test: Immunostimulatory activity in C57BL/6 mouse splenocytes assessed as induction of IL12 secretion after 24 hrs by sandwich ELISA; format: functional, cell-based; in short: as §4
[11] = molecular target: T1, Toll-like receptor 9 (Mus musculus); test: Activation of mouse TLR9 expressed in HEK293 cells assessed as NF-kappaB level at 0.3 ug/mL after 18 hrs by reporter gene assay; format: cell-based; in short: as §2
J774 [12] = test: Activation of NF-kappaB in mouse J774 cells at 0.5 ug/ml after 1 hr by EMSA; format: cell-based; in short: as §1
Mus musculus [13] = test: Immunostimulatory activity in C57BL/6 mouse assessed as induction of MCP1 level in serum at 2 mg/kg, sc after 2 hrs by Luminex multiplex assay; format: functional, organism-based; set-up: dose 2 mg/kg; in short: as §3
Mus musculus [14] = test: Immunostimulatory activity in C57BL/6 mouse assessed as induction of MIP-1alpha level in serum at 2 mg/kg, sc after 2 hrs by Luminex multiplex assay; format: functional, organism-based; set-up: dose 2 mg/kg; in short: as §3

| Activity [3] | Activity [7] | Activity [11] | Compound | Activity (J774 [1]) | Activity (J774 [2]) | Activity (Mus musculus [4]) | Activity (Mus musculus [5]) | Activity (Mus musculus [6]) | Activity (Splenocyte [8]) | Activity (Mus musculus [9]) | Activity (Splenocyte [10]) | Activity (J774 [12]) | Activity (Mus musculus [13]) | Activity (Mus musculus [14]) |
| --- | --- | --- | --- | --- | --- | --- | --- | --- | --- | --- | --- | --- | --- | --- |
| – | – | – | COC1[C@H](n2cnc3c(N)ncnc32)O[C@H](COP(=O)(S)O[C@H]2C(OC)[C@H](n3cnc4c(=O)[nH]c(N)nc43)O[C@@H]2COP(=O)(S)O[C@H]2C[C@H](n3cc(C)c(=O)[nH]c3=O)O[C@@H]2COP(=O)(S)O[C@H]2C[C@H](n3ccc(N)nc3=O)O[C@@H]2COP(=O)(S)O[C@H]2C[C@H](n3cc(C)c(=O)[nH]c3=O)O[C@@H]2COP(=O)(S)O[C@H]2C[C@H](n3cnc4c(N)ncnc43)O[C@@H]2COP(=O)(S)O[C@H]2C[C@H](n3cc(C)c(=O)[nH]c3=O)O[C@@H]2COP(=O)(S)O[C@H]2C[C@H](n3ccc(N)nc3=O)O[C@@H]2CO)[C@H]1OP(=O)(S)OC[C@H]1O[C@@H](n2ccc(N)nc2=O)C[C@@H]1OP(=O)(S)OC[C@H]1O[C@@H](n2ccc(N)nc2=O)C[C@@H]1OP(=O)(S)OC[C@H]1O[C@@H](n2cc(C)c(=O)[nH]c2=O)C[C@@H]1OP(=O)(S)OC[C@H]1O[C@@H](n2cc(C)c(=O)[nH]c2=O)C[C@@H]1OP(=O)(S)OC[C@H]1O[C@@H](n2ccc(N)nc2=O)C[C@@H]1OP(=O)(S)OC[C@H]1O[C@@H](n2cc(C)c(=O)[nH]c2=O)C[C@@H]1OP(=O)(S)OC[C@H]1O[C@@H](n2ccc(N)nc2=O)C[C@@H]1OP(=O)(S)OC[C@H]1O[C@@H](n2cc(C)c(=O)[nH]c2=O)C[C@@H]1OP(=O)(S)OC[C@H]1O[C@@H](n2cnc3c(=O)[nH]c(N)nc32)C[C@@H]1OP(=O)(S)OC[C@H]1O[C@@H](n2cc(C)c(=O)[nH]c2=O)C[C@@H]1O (some centres undefined) | inactive | inactive | – | – | – | – | – | – | – | – | – |
| Active | Active | Active | Cc1cn([C@H]2C[C@H](OP(=O)(S)OC[C@H]3O[C@@H](n4ccc(N)nc4=O)C[C@@H]3OP(=O)(S)OC[C@H]3O[C@@H](n4cc(C)c(=O)[nH]c4=O)C[C@@H]3OP(=O)(S)OC[C@H]3O[C@@H](n4cnc5c(=O)[nH]c(N)nc54)C[C@@H]3OP(=O)(S)OC[C@H]3O[C@@H](n4cc(C)c(=O)[nH]c4=O)C[C@@H]3O)[C@@H](COP(=O)(S)O[C@H]3C[C@H](n4ccc(N)nc4=O)O[C@@H]3COP(=O)(S)O[C@H]3C[C@H](n4cc(C)c(=O)[nH]c4=O)O[C@@H]3COP(=O)(S)O[C@H]3C[C@H](n4cc(C)c(=O)[nH]c4=O)O[C@@H]3COP(=O)(S)O[C@H]3C[C@H](n4cnc5c(=O)[nH]c(N)nc54)O[C@@H]3COP(=O)(S)O[C@H]3C[C@H](n4ccc(N)nc4=O)O[C@@H]3COP(=O)(S)O[C@H]3C[C@H](n4cnc5c(N)ncnc54)O[C@@H]3COP(=O)(S)O[C@H]3C[C@H](n4cnc5c(=O)[nH]c(N)nc54)O[C@@H]3COP(=O)(S)O[C@H]3C[C@H](n4cc(C)c(=O)[nH]c4=O)O[C@@H]3COP(=O)(S)O[C@H]3C[C@H](n4ccc(N)nc4=O)O[C@@H]3COP(=O)(S)O[C@H]3C[C@H](n4cc(C)c(=O)[nH]c4=O)O[C@@H]3COP(=O)(S)O[C@H]3C[C@H](n4cnc5c(N)ncnc54)O[C@@H]3COP(=O)(S)O[C@H]3C[C@H](n4cc(C)c(=O)[nH]c4=O)O[C@@H]3COP(=O)(S)O[C@H]3C[C@H](n4ccc(N)nc4=O)O[C@@H]3CO)O2)c(=O)[nH]c1=O (some centres undefined) | – | – | Active | Active | Active | Dose-dependent effect | Active | Dose-dependent effect | Active | Active | Active |
